T cruzi growth-1: T. cruzi proliferation inhibition | T. cruzi beta-gal in NIH3T3, GalScreen luminescence, 90 h | inhibition, % at 8.34 µM | 77,000 compounds, 5.9% hits;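 active = mean inhibition above about 93%, with at least 55% of replicates each passing it, limit read from the data, passing the limit was not always enough; inconclusive = only one of those two conditions holds; inactive = neither condition holds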
IDH1 mut inh: IDH1 R132H (human) inhibition; O75874; AID 624101; IDH1 R132H reductase, diaphorase/resazurin fluorescence, 60 min; inhibition, % at 10 µM; 70,000 compounds, 0.18% hits; in the data active = inhibition above about 34%; inconclusive = no clear call, values can overlap the other calls; inactive = below about 11%;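 note: 0% = DMSO and 100% = no enzyme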
KDM4C inh: blocks human GASC-1 (KDM4C) demethylase activity; Q9H3R0; GST-KDM4C 2-372, H3K9me3 peptide, LANCE TR-FRET; inhibition, % at 12.5 µM; 96,000 compounds, 0.15% hits; AID 720574;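 active = mean replicate inhibition above about 25%, with at least 55% of replicates also reaching it, limit read from the data, passing the limit was not always enough; inconclusive = only one of those two conditions met; inactive = neither condition met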
Target sequence (Q9H3R0 2-372 limits assumed): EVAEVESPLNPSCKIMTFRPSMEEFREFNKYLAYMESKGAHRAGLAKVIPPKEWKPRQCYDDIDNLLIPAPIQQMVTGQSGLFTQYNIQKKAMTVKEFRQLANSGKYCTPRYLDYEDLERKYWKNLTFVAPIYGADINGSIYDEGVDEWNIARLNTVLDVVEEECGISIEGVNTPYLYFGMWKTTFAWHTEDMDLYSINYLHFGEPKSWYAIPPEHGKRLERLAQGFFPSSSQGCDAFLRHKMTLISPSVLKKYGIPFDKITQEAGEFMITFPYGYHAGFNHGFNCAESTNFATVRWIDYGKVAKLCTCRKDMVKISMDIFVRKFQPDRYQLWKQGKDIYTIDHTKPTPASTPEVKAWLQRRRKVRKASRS
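Material: N-terminal GST-fused human GASC-1 (KDM4C) fragment, residues 2-372. Input: 10 nM enzyme. Incubation: enzyme reaction 30 min, then detection 60 min, both room temperature. Doses: one test concentration per compound. Read-out basis: inhibition from TR-FRET ratio decrease. Detection: LANCE TR-FRET, excitation 340 nm, emissions 618 and 671 nm.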
T cruzi growth-2: inhibitors of T. cruzi proliferation | inhibition, % at 8.35 µM | shares compounds with T cruzi growth-1 | 5,600 compounds, 72% hits | T. cruzi beta-gal in NIH3T3, GalScreen luminescence, 90 h;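 active = mean replicate inhibition above about 95% and at least 55% of replicates individually reaching it, limit read from the data; inconclusive = only one of the two criteria is met; inactive = neither criterion is met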
T cruzi growth-3: Trypanosoma cruzi proliferation inhibition | shares compounds with T cruzi growth-1 | T. cruzi beta-gal in NIH3T3, GalScreen luminescence, 90 h | inhibition, % at 2.09 µM | 5,600 compounds, 21% hits;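 active = mean inhibition above about 95%, with at least 55% of replicates also reaching it, limit read from the data; inconclusive = meets just one of the two conditions; inactive = meets neither condition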;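 note: plate controls were neutral control median for no effect and positive control median for full effect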
3T3 cytotox: NIH/3T3 (mouse) viability loss; shares compounds with T cruzi growth-1; NIH/3T3 viability, CellTiter-Glo ATP luminescence, 90 h; cytotoxicity (signal decrease), % at 8.35 µM; 5,600 compounds, 14% hits;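 active = mean signal decrease across replicates above about 35% based on untreated-well scatter, with enough replicates individually passing, limit read from the data; inconclusive = no rule stated though some were filed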;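 note: 0% = median of neutral control wells and 100% = median of positive control wells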
NIH3T3 tox 2: cytotoxicity in mouse NIH/3T3 fibroblasts. shares compounds with T cruzi growth-1. NIH/3T3 viability, CellTiter-Glo ATP luminescence, 90 h. inhibition, % at 24.9 µM. 5,600 compounds, 56% hits. AID 651744;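 active = mean loss of cell viability signal at or above a set limit, and enough replicates individually reaching it; inconclusive = meets only the mean limit or only the replicate share; inactive = meets neither condition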;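 note: 0% = median of neutral control wells and 100% = median of positive control wells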
* = called active by the depositor; ? = inconclusive; . = not tested or not shown. This is one part of a sample in which hits are shown more often than they occur.

SMILES	T cruzi growth-1	IDH1 mut inh	KDM4C inh	T cruzi growth-2	T cruzi growth-3	3T3 cytotox	NIH3T3 tox 2
O=C(C[C@H]1CC[C@@H]2[C@H](COC[C@H](O)CN2Cc2cc(F)ccc2F)O1)N[C@@H]1CCN(Cc2ccccc2)C1	130*	.	0	67	8	-18	-5
COc1ccc(S(=O)(=O)Nc2ccc3c(c2)C(=O)N([C@H](C)CO)C[C@H](C)[C@@H](CN(C)Cc2ccc(C(F)(F)F)cc2)OCCCC[C@@H](C)O3)cc1	98*	.	-1	102*	38	9	84*
COc1ccc(S(=O)(=O)Nc2ccc3c(c2)[C@H]2C[C@@H](CC(=O)NCC4CC4)O[C@@H](CO)[C@H]2O3)cc1	35	0	0	.	.	.	.
C[C@H]1CCCCO[C@@H](CN(C)C(=O)Nc2ccc(C(F)(F)F)cc2)[C@@H](C)CN([C@@H](C)CO)C(=O)c2cc(N(C)C)ccc2O1	?	1	-2	103*	50	-8	20
C[C@@H]1CN([C@@H](C)CO)C(=O)Cc2cc(NC(=O)CCC(F)(F)F)ccc2O[C@@H]1CN(C)C	.	-3	2	.	.	.	.
COc1ccccc1-c1cnc2c(c1)C(=O)N([C@@H](C)CO)C[C@H](C)[C@@H](CN(C)Cc1ccc(F)cc1)O2	.	0	-5	.	.	.	.
C[C@H](CO)N1C[C@H](C)[C@@H](CN(C)Cc2ccc3c(c2)OCO3)OCCCC[C@H](C)Oc2ccc(NC(=O)Nc3cccc4ccccc34)cc2C1=O	?	.	-1	103*	111*	33	42*
CCCC(=O)Nc1ccc2c(c1)C(=O)N(C)[C@H]1CC[C@@H](CC(=O)NCCN3CCCCC3)O[C@H]1CO2	99*	.	0	98*	95	15	1
COc1ccccc1-c1ccc([C@H]2[C@H](CO)N3CCCCN(C(=O)CN4CCOCC4)C[C@@H]23)cc1	100*	.	1	79	40	19	31*
O=C(C[C@H]1C=C[C@@H](NC(=O)Nc2ccccc2)[C@H](CO)O1)NCc1cccc(F)c1	-18	0	-2	.	.	.	.
O=C(Cc1ccccn1)NCC[C@@H]1CC[C@H](NC(=O)Nc2ccc(Cl)cc2)[C@@H](CO)O1	-14	0	0	.	.	.	.
C[C@H](CO)N1C[C@H](C)[C@H](CN(C)C(=O)Nc2ccc3c(c2)OCO3)OCCCC[C@H](C)Oc2ccc(NC(=O)Nc3cccc4ccccc34)cc2C1=O	62	1	-2	.	.	.	.
C[C@@H]1CN([C@@H](C)CO)C(=O)c2cc(NS(=O)(=O)c3ccc(Cl)cc3)ccc2O[C@@H](C)CCCCO[C@@H]1CN(C)S(=O)(=O)c1cccs1	95	.	1	.	.	.	.
N#C[C@@H]1[C@H](c2ccc(C3=CCCCC3)cc2)[C@H](CO)N1C(=O)NC1CCCCC1	107*	.	0	104*	70	30	44*
CCCNC(=O)N1CC2(CCN(S(C)(=O)=O)CC2)c2c(n(C)c3cc(OC)ccc23)[C@@H]1CO	.	.	0	.	.	.	.
C[C@@H]1CN([C@H](C)CO)S(=O)(=O)c2ccc(C#Cc3ccccc3)cc2O[C@H]1CN(C)S(=O)(=O)c1ccccc1F	129*	0	-2	98*	45	8	?
C[C@@H]1CN([C@H](C)CO)C(=O)Cc2cc(NC(=O)C3CC3)ccc2O[C@@H]1CN(C)C(=O)Nc1cccc2ccccc12	31	1	4	.	.	.	.
C[C@H]1CN([C@@H](C)CO)S(=O)(=O)c2ccc(C#Cc3ccccc3)cc2O[C@@H]1CN(C)S(=O)(=O)c1ccccc1F	125*	0	-1	98*	103*	-17	29*
Cc1ccc(S(=O)(=O)N(C)C[C@H]2OCCCC[C@@H](C)Oc3ccc(NC(=O)Nc4ccc(F)cc4)cc3C(=O)N([C@@H](C)CO)C[C@@H]2C)cc1	.	.	0	.	.	.	.
O=C(C[C@H]1C[C@H]2c3cc(NC(=O)NC4CCCCC4)ccc3O[C@H]2[C@H](CO)O1)NCCc1ccccc1	.	.	-8	.	.	.	.
CCCC#Cc1ccc2c(c1)O[C@@H](CN(C)C(=O)C1CCC1)[C@H](C)CN([C@H](C)CO)S2(=O)=O	87	-1	0	.	.	.	.
CN1C(=O)c2cc(NC(=O)Cc3ccccc3)ccc2OC[C@@H]2O[C@H](CC(=O)NCC3CC3)CC[C@H]21	-15	.	-1	.	.	.	.
C[C@H]1CCCCO[C@H](CN(C)C)[C@@H](C)CN([C@@H](C)CO)C(=O)c2cc(NC(=O)Nc3ccc4c(c3)OCO4)ccc2O1	28	0	1	.	.	.	.
C[C@H](CO)N1C[C@H](C)[C@@H](CN(C)Cc2ccc(C(=O)Nc3ccccc3N)cc2)Oc2c(cccc2N(C)C)C1=O	?	0	4	102*	13	10	33*
C[C@H](CO)N1C[C@H](C)[C@H](CN(C)Cc2ccccn2)Oc2cc(C#CC3CC3)ccc2S1(=O)=O	59	0	1	.	.	.	.
SMILES	T cruzi growth-1	IDH1 mut inh	KDM4C inh	T cruzi growth-2	T cruzi growth-3	3T3 cytotox	NIH3T3 tox 2
COCC#Cc1ccc([C@@H]2[C@H](CO)N3CCCCN(S(=O)(=O)c4cccc(OC)c4)C[C@@H]23)cc1	107*	.	-2	103*	38	32	45*
Cc1cccc(S(=O)(=O)N2C[C@H](O)COC[C@@H]3O[C@H](CC(=O)NCCCN4CCOCC4)CC[C@H]32)c1	21	.	-3	.	.	.	.
Cc1cccc(-c2ccc([C@@H]3[C@@H](CO)N4CCCCN(S(=O)(=O)c5cccc(C)c5)C[C@H]34)cc2)c1	90	.	-1	.	.	.	.
C[C@@H]1CCCCO[C@H](CN(C)C(=O)Nc2cccc3ccccc23)[C@H](C)CN([C@@H](C)CO)C(=O)c2cc(NC(=O)c3ccncc3)ccc2O1	73	-2	9	.	.	.	.
C[C@@H]1CN([C@@H](C)CO)S(=O)(=O)c2ccc(C#C[C@@H](C)O)cc2O[C@H]1CN(C)Cc1ccncc1	102*	.	4	101*	66	29	27*
COc1ccc(S(=O)(=O)N(C)C[C@H]2Oc3c(NC(=O)C4CCOCC4)cccc3C(=O)N([C@@H](C)CO)C[C@H]2C)cc1	75	3	0	.	.	.	.
C[C@H]1CN([C@@H](C)CO)S(=O)(=O)c2ccc(C#CCN(C)C)cc2O[C@H]1CN(C)Cc1ccccn1	92*	0	2	?	52	6	?
CCCC(=O)Nc1ccc2c(c1)C(=O)N(C)[C@H]1CC[C@@H](CC(=O)NCc3cccc(F)c3)O[C@@H]1CO2	26	.	-2	.	.	.	.
O=C(C1CCC1)N1CCCCN2[C@H](C1)[C@@H](c1ccc(C#CC3(O)CCCC3)cc1)[C@@H]2CO	69	.	2	.	.	.	.
CCCNC(=O)C[C@@H]1C[C@H]2c3cc(NC(=O)Nc4ccc(OC)cc4)ccc3O[C@H]2[C@H](CO)O1	42	0	0	.	.	.	.
C[C@H](CO)N1C[C@H](C)[C@@H](CN(C)S(C)(=O)=O)Oc2cc(Br)ccc2S1(=O)=O	-14	.	-2	.	.	.	.
